Experimental data from ChEMBL document CHEMBL1148736, “N-Acylthiadiazolines, a new class of liver X receptor agonists with selectivity for LXRbeta” (J Med Chem, 2007).
The source made the active and inactive calls. No cut-off for these calls is given here.

Columns and labels:
[1] = target: T1, Nuclear receptor subfamily 1 group I member 2 (Homo sapiens, UniProt O75469); assay: Activity at PXR by cell based assay; assay type: functional
T1 sequence (O75469 whole entry): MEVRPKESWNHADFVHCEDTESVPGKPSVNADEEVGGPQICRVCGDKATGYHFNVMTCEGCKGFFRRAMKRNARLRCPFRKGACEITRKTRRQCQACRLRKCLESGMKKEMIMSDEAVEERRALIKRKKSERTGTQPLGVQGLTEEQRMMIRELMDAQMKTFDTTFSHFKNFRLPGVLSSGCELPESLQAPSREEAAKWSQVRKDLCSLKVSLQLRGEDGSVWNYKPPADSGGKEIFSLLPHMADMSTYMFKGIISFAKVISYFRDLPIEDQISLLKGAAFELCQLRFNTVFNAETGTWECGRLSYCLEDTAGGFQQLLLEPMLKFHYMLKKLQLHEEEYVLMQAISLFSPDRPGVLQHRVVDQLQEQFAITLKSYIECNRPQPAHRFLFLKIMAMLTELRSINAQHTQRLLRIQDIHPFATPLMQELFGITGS

[2] = target: T2, Oxysterols receptor LXR-alpha (Homo sapiens, UniProt Q13133); assay: Activity at human LXRalpha by Gal4 transactivation assay
T2 sequence (Q13133 whole entry): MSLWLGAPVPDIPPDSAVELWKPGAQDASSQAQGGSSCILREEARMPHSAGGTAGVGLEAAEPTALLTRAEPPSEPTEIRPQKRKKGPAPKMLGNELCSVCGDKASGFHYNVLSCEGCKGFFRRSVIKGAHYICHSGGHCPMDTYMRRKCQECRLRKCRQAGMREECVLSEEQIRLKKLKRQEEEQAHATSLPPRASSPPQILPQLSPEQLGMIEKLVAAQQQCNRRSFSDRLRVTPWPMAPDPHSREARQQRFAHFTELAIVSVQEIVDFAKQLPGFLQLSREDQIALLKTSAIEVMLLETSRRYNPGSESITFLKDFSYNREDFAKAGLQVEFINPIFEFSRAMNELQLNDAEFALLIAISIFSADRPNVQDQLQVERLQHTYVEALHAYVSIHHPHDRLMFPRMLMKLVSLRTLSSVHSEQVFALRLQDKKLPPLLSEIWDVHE
Summary of the method: (§1)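 GAL4 DBD fused to hLXRα or hLXRβ LBD in pcDNA3, co-transfected into HepG2 with luciferase reporter. Cells in DMEM with 10% lipoprotein-deficient FBS, 7.5 µM lovastatin, 100 µM mevalonic acid. Ligand added 24 h post-transfection as 11-point curves from 10 µM; luciferase read after 16 h. Run in quadruplicate. %E = max fold induction vs max fold induction of reference dual agonist in same experiment.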

[3] = target: T3, Oxysterols receptor LXR-beta (Homo sapiens, UniProt P55055); assay: Activity at human LXRbeta by Gal4 transactivation assay; summary of the method: as §1
T3 sequence (P55055 whole entry): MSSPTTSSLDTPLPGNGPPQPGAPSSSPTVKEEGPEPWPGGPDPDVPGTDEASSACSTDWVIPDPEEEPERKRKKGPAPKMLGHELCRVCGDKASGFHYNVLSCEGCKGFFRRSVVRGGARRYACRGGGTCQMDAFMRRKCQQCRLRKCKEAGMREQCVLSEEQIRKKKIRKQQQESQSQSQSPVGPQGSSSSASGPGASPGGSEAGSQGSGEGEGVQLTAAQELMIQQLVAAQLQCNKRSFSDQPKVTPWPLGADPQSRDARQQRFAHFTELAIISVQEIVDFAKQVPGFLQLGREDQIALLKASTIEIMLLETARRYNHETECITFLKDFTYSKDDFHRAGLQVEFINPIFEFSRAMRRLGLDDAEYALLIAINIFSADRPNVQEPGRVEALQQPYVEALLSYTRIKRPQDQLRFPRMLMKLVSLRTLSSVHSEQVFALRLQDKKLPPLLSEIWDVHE

[4] = Clearance in C57BL/6 mouse at 5 mg/kg, iv; assay type: ADME, organism-based; design: dose 5 mg/kg, route intravenous; settings: in vivo
Summary of the method: (§2)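 Mouse PK study, IV and PO; compound formulated at 2.5 mg/mL in PEG300/Tween 80 (4:1). IV dose 5 mpk (AUC, Cmax, clearance, Vss); oral dose 20 mpk (AUC, Cmax, bioavailability, t1/2).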

Macrophage [5] = assay: Induction of ABCA1 gene expression in LXRalpha deficient mouse macrophages; assay type: functional, cell-based
Summary of the method: (§3)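 Thioglycollate-elicited peritoneal macrophages from LXR-null mice, plated 24 h. Treated as for THP-1 without PMA: 2% lipoprotein-deficient serum medium, compound in DMSO for 24 h. ABCA1 mRNA by TaqMan qRT-PCR with 36B4 control, fold vs DMSO. Two concentrations used.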

Liver = assay: Effect on SREBP1c gene expression in C57BL/6 mouse liver; assay type: functional, tissue-based
Summary of the method: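 Male C57BL/6 mice, 10 weeks old, chow-fed, gavaged daily with vehicle or compound (20–200 mpk) for 3 days. Fasted overnight before the last dose; killed 3 h later. Tissue RNA analysed by TaqMan qRT-PCR.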

Macrophage [6] = assay: Induction of ABCA1 gene expression in LXRalpha and LXRbeta deficient mouse macrophages; assay type: functional, cell-based; summary of the method: as §3
[7] = target: T4, Bile acid receptor (Homo sapiens) (UniProt Q96RI1); assay: Activity at FXR by cell based assay; assay type: functional
T4 sequence (whole entry): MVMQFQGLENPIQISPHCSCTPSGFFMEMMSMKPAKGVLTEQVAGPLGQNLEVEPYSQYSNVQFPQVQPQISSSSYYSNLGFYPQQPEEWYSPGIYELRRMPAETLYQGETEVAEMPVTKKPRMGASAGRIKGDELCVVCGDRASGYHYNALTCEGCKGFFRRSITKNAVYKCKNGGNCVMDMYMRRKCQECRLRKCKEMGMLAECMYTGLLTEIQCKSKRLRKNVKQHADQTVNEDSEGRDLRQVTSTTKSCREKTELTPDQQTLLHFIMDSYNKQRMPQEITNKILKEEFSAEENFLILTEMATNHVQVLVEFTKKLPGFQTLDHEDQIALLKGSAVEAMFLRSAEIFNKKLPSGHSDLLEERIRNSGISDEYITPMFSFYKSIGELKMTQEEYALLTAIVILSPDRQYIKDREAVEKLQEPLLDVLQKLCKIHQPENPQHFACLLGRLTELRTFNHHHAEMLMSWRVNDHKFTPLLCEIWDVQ

[8] = target: Peroxisome proliferator-activated receptor (Homo sapiens) (UniProt P37231+Q07869+Q03181); assay: Activity at PPAR by cell based assay
[9] = target: T5, Oxysterols receptor LXR-alpha (Homo sapiens) (UniProt Q13133); assay: Agonist activity at GAL-linked human LXRalpha expressed in THP1 cells assessed as stimulation of co-activator recruitment by FRET assay relative to GW-3965; assay type: functional
T5 sequence (whole entry): T2 sequence (Q13133 whole entry)
Summary of the method: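 Cell-free TR-FRET coactivator recruitment: 20 nM His-tagged hLXRα or hLXRβ, 300 nM biotinylated SRC-1 peptide, Eu-anti-His antibody, APC-streptavidin. 12-point curves from 20 µM; 1 h at 37 °C. Duplicate. %E = maximal coactivator recruitment relative to reference dual agonist in same experiment.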

[10] = Cmax in C57BL/6 mouse at 5 mg/kg, iv; assay type: ADME, organism-based; design: dose 5 mg/kg, route intravenous; settings: in vivo; summary of the method: as §2

- Activity [1]: Not Active
- EC50 [2]: 608 nM
- EC50 [3]: 98 nM
- clearance [4]: 12.2 mL/min/kg
- Activity [7]: inactive
- Activity [8]: inactive
- Efficacy [9]: 42%
- Cmax [10]: 20.4 µM
SMILES: COc1cccc(C2SC(c3ccc(Cl)cc3)=NN2C(=O)c2c(F)cc(F)cc2F)c1OC (racemic)
- Activity (Macrophage [5]): Active
- Activity (Liver): inactive
- Activity (Macrophage [6]): inactive
